The values that follow come from ChEMBL document CHEMBL1124358, “Synthesis and pharmacological evaluation of CNS activities of [1,2,3]triazolo[4,5-b][1,5]-, imidazolo[4,5-b][1,5]-, and pyrido[2,3-b][1,5]benzodiazepines. 10-Piperazinyl-4H-1,2,3-triazolo[4,5-b][1,5]benzodiazepines with neuroleptic activity” (J Med Chem, 1989).

Structures are written as SMILES.

Experiment [1] concerns Rattus norvegicus. In words: Effective dose against muscular incoordination in rats determined by rotarod test when administered peroral. It counts as functional. In short, it runs like this:
(§1)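 Male Olac Wistar rats (140–150 g), fed and watered ad libitum, in groups of five, dosed orally (water solution or 0.5% carboxymethylcellulose suspension). Tested at 1 and 2 h on a horizontal rod rotating at 2 rpm, 32 mm diameter, with a 30 s cutoff.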

In experiment [2] the target is Muscarinic acetylcholine receptor. In words: Inhibitory activity against Muscarinic acetylcholine receptor in male olac rat brain, using [3H]-QNB as the radioligand.
The subject of experiment [3] is Mus musculus. In words: Effective dose required to evoke catalepsy in mouse when administered perorally. It is filed as functional. The procedure, abridged:
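CFW mice (21–23 g), groups of three, oral dosing in water or 0.5% carboxymethylcellulose. Scored at 0.25, 2.5 and 5.0 h for holding one hind limb on a 2 cm rubber bung and staying on a vertical grid. EDmin is the dose below which no catalepsy occurred at any time.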

The target of experiment [4] is T1, D(2) dopamine receptor (Bos taurus, UniProt P20288). In words: Inhibitory activity Dopamine receptor D2 in calf caudate tissue, using [3H]spiperone as the radioligand.
Experiment [5] relates to Mus musculus. In words: Effective dose required to produce hypothermia in mouse when administered peroral. It is filed as functional. In short, it runs like this: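 Rectal temperature recorded in groups of three CFW mice (21–23 g) at 0.25, 2.5 and 5.0 h after oral compound (water or 0.5% carboxymethylcellulose). Changes in group mean temperature from the initial mean were summed over the three times. Hypothermia was taken as a summed mean fall >4 °C.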

The species entered for experiment [6] is Rattus norvegicus. In words: Inhibition of conditioned avoidance response in rats, peroral dose. It is filed as functional.
For experiment [7], the target named is T1, D(2) dopamine receptor. In words: Inhibitory activity against Dopamine receptor D2 in calf caudate tissue, using [3H]spiperone as the radioligand.
In experiment [8] the target is Muscarinic acetylcholine receptor. In words: Inhibitory activity against muscarinic cholinergic receptors in male olac rat brain, using [3H]QNB as the radioligand.
Experiment [9] concerns the target T1, D(2) dopamine receptor. In words: Inhibitory activity against dopamine receptor D2 in calf caudate tissue using [3H]spiperone.
Experiment [10] has as its system Rattus norvegicus. In words: Effective dose against muscular incoordination in rats determined by rotarod test when administered perorally. It counts as functional. The procedure, abridged: as §1
Experiment [11] relates to Rattus norvegicus. In words: Effective dose against muscular in coordination in rats determined by rotarod test when administered peroral. It counts as functional. The procedure, abridged: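 Male Olac Wistar rats (140–150 g), fed and watered ad libitum, groups of five; compound in distilled water or 0.5% carboxymethylcellulose given orally. Tested at 1 and 2 h on horizontal rod rotating at 2 rpm (32 mm diameter), time on rod recorded up to 30 s.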
On the technique in general: In the rotarod test animals must keep their balance on a rotating rod.

T1 sequence (P20288 whole entry): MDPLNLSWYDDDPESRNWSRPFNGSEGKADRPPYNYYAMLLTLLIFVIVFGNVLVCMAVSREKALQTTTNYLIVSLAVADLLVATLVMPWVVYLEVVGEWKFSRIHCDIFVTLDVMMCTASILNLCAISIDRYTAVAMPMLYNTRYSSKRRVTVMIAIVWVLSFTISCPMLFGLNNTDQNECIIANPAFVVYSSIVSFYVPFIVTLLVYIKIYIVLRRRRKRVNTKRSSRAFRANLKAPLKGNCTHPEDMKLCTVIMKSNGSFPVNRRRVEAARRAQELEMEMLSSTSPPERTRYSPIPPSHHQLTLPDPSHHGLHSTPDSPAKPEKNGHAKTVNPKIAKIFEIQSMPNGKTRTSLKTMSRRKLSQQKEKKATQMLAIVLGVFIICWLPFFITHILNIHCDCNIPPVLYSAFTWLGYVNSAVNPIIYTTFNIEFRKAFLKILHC

In general, IC50 refers to the concentration needed to halve the response being measured. Low values mean greater potency, high ones weaker potency. For `CN1CCN(C2=Nc3cc(Br)ccc3Nc3nn(C)nc32)CC1`, the EDmin in [1] came to 5 mg/kg; in [3], 12.5 mg/kg; in experiment [5] it was 12.5 mg/kg; in experiment [6] it was 5 mg/kg. In addition, the results for the IC50 in experiment [2] and in experiment [4] were 4000 nM and 300 nM, respectively.
Turning to `CN1CCN(C2=Nc3cc(Cl)c(Cl)cc3Nc3ncccc32)CC1`, the EDmin amounted to 50 mg/kg in experiment [3] and 100 mg/kg in [5]. In experiment [7], this compound came in with an IC50 of 9200 nM.
Take `CN1CCN(C2=Nc3cc(F)ccc3Nc3ncn(C)c32)CC1`: the EDmin is 40 mg/kg in experiment [1], 100 mg/kg in experiment [3], 25 mg/kg in experiment [5] and greater than 20 mg/kg in [6]. Besides, the IC50 was greater than 1000 nM in experiment [8] and greater than 10000 nM in [9].
Regarding `CN1CCN(C2=Nc3cc(F)ccc3Nc3c2ncn3C)CC1`, the EDmin was greater than 50 mg/kg in experiment [1], greater than 400 mg/kg in experiment [3], greater than 400 mg/kg in experiment [5] and greater than 50 mg/kg in experiment [6]. Further, the IC50 in experiment [8] is 122000 nM; in experiment [9], greater than 100000 nM.
In the case of `CN1CCN(C2=Nc3cc(F)ccc3Nc3c2ncn3C2CCCCC2)CC1`, the EDmin is greater than 50 mg/kg in experiment [1], greater than 400 mg/kg in experiment [3], 200 mg/kg in [5] and greater than 50 mg/kg in experiment [6]. Moreover, the results for the IC50 in experiment [8] and in experiment [9] were greater than 100000 nM and greater than 10000 nM, respectively.
For `CN1CCN(C2=Nc3cc(C(F)(F)F)ccc3Nc3nn(C)nc32)CC1`, the EDmin was 25 mg/kg in [1], 50 mg/kg in experiment [3], 50 mg/kg in [5] and greater than 25 mg/kg in experiment [6]. The values for the IC50 in experiment [2] and in experiment [7] were greater than 1000 nM and 1100 nM, respectively.
For the compound `Cc1nc2c(n1C)C(N1CCN(C)CC1)=Nc1cc(F)ccc1N2`, the EDmin in experiment [1] was greater than 50 mg/kg; in experiment [3] it was greater than 200 mg/kg; in [5], 50 mg/kg; in experiment [6] it was greater than 50 mg/kg. Also, the figures for the IC50 in experiment [8] and in experiment [9] were greater than 1000 nM and greater than 10000 nM, respectively.
In the case of `CN1CCN(C2=Nc3ccccc3Nc3nn(C)nc32)CC1`, the results for the IC50 in experiment [8] and in experiment [9] were greater than 1000 nM and 1420 nM, respectively. Also, the EDmin is 25 mg/kg in experiment [3], greater than 50 mg/kg in experiment [10], 25 mg/kg in experiment [5] and 5 mg/kg in experiment [6].
In the case of `CN1CCN(C2=Nc3ccccc3Nc3ncccc32)CC1`, in experiment [7], the IC50 was greater than 10000 nM. This compound came in with an EDmin in [5] of 100 mg/kg.
With `CCn1nc2c(n1)C(N1CCN(C)CC1)=Nc1cc(Cl)ccc1N2`, the EDmin in experiment [1] was greater than 5 mg/kg; in experiment [3], 12.5 mg/kg; in experiment [5], 12.5 mg/kg; in experiment [6], 5 mg/kg. Also, the values for the IC50 in experiment [8] and in experiment [9] were 2400 nM and 67 nM, respectively.
For the compound `CN1CCN(C2=Nc3cc(Cl)ccc3Nc3nn(C)nc32)CC1`, the EDmin is greater than 10 mg/kg in experiment [1], 12.5 mg/kg in experiment [3], 6 mg/kg in experiment [5] and 4 mg/kg in [6]. The IC50 was determined as 2600 nM in experiment [2] and 210 nM in experiment [7].
Regarding `CCn1cnc2c1Nc1ccc(F)cc1N=C2N1CCN(C)CC1`, the EDmin was greater than 50 mg/kg in experiment [1], greater than 200 mg/kg in experiment [3], greater than 200 mg/kg in experiment [5] and greater than 50 mg/kg in [6]. Further, the IC50 in experiment [8] is 61000 nM; in experiment [9], greater than 10000 nM.
On to `CN1CCN(C2=Nc3cc(Cl)c(Cl)cc3Nc3nn(C)nc32)CC1`, for which the EDmin was greater than 50 mg/kg in experiment [1], 100 mg/kg in [3], 50 mg/kg in experiment [5] and greater than 20 mg/kg in [6]. The IC50 in [2] was greater than 1000 nM; in experiment [7], 2300 nM.
Regarding `CCn1nc2c(n1)C(N1CCN(C)CC1)=Nc1cc(F)ccc1N2`, the EDmin in experiment [1] stood at 10 mg/kg; in experiment [3], 12.5 mg/kg; in [5], 12.5 mg/kg; in experiment [6], 5 mg/kg. In addition, the results for the IC50 in experiment [8] and in experiment [9] were greater than 1000 nM and 180 nM, respectively.
In the case of `CN1CCN(C2=Nc3cc(F)ccc3Nc3nn(C)nc32)CC1`, the IC50 in [2] is greater than 1000 nM; in [7], 840 nM. Besides, the EDmin in [3] stood at 25 mg/kg; in [10], 20 mg/kg; in experiment [5] it was 12.5 mg/kg; in [6], 5 mg/kg.
`CN1CCN(C2=Nc3cc(Cl)ccc3Nc3ccccc32)CC1` [CLOZAPINE]: the EDmin in [3] worked out at 100 mg/kg; in experiment [11], 40 mg/kg; in experiment [5], 50 mg/kg; in experiment [6] it was 30 mg/kg.
`CN1CCN(C2=Nc3ccccc3Nc3c2nnn3C)CC1` yielded an IC50 in [7] greater than 10000 nM. In addition, the EDmin in [6] is greater than 50 mg/kg.
Turning to `Cc1cc2c(s1)Nc1ccc(F)cc1N=C2N1CCN(C)CC1` [FLUMEZAPINE], the EDmin in experiment [1] worked out at 10 mg/kg; in experiment [3], 6.25 mg/kg; in experiment [5], 1.6 mg/kg; in experiment [6] it was 5 mg/kg. The IC50 in experiment [8] was determined as 80 nM.
